Data set [1] deals with Zea mays. The experiment in a line: Phytotoxicity against Zea mays (maize) at 750 g/ha. It is filed as organism-based. The following applies: in vivo.
The test system of data set [2] is Amaranthus retroflexus. As to the kind of experiment: Pre-emergence herbicidal activity against Amaranthus retroflexus at 1.5 kg/ha applied through spraying immediately after seed plantings. It is filed as functional. An outline of the steps: (§1)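 Seeds sown in 6 cm diameter plastic boxes containing artificial mixed soil. Amaranthus retroflexus seed was reproduced outdoors and stored at room temperature. Alfalfa and rape seed came from a crop institute.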

For data set [3], the system named is Amaranthus retroflexus. As to the kind of experiment: Post-emergence herbicidal activity against Amaranthus retroflexus at 1.5 kg/ha applied through spraying after first true leaf expanded. It is filed as functional. The gist of the method: as §1
The subject of data set [4] is Medicago sativa. As to the kind of experiment: Post-emergence herbicidal activity against Medicago sativa (alfalfa) at 1.5 kg/ha applied through spraying after first true leaf expanded. It is filed as functional. The gist of the method: as §1
For data set [5], the system named is Brassica napus. As to the kind of experiment: Pre-emergence herbicidal activity against Brassica napus (oilseed rape) at 1.5 kg/ha applied through spraying immediately after seed plantings. The class given is functional. An outline of the steps: as §1
Data set [6] concerns Medicago sativa. The experiment in a line: Pre-emergence herbicidal activity against Medicago sativa (alfalfa) at 1.5 kg/ha applied through spraying immediately after seed plantings. The class given is functional. An outline of the steps: as §1
The subject of data set [7] is Brassica napus. As to the kind of experiment: Post-emergence herbicidal activity against Brassica napus (oilseed rape) at 1.5 kg/ha applied through spraying after first true leaf expanded. It is filed as functional. The gist of the method:
as §1

Data set [8] concerns Medicago sativa. The experiment in a line: Post-emergence herbicidal activity against Medicago sativa (alfalfa) at 1500 g/ha applied through spraying after first true leaf expanded. The class given is functional. The gist of the method:
as §1

For data set [9], the system named is Medicago sativa. As to the kind of experiment: Post-emergence herbicidal activity against Medicago sativa (alfalfa) at 75 g/ha applied through spraying after first true leaf expanded. It is filed as functional. An outline of the steps:
as §1

Data set [10] has as its system Brassica napus. The experiment in a line: Post-emergence herbicidal activity against Brassica napus (oilseed rape) at 300 g/ha applied through spraying after first true leaf expanded. The class given is functional. The gist of the method: as §1
Data set [11] relates to Amaranthus retroflexus. The experiment in a line: Post-emergence herbicidal activity against Amaranthus retroflexus at 300 g/ha applied through spraying after first true leaf expanded. The class given is functional. An outline of the steps:
as §1

Data set [12] relates to Amaranthus retroflexus. As to the kind of experiment: Post-emergence herbicidal activity against Amaranthus retroflexus at 75 g/ha applied through spraying after first true leaf expanded. It is filed as functional. An outline of the steps: as §1
Data set [13] has as its system Brassica napus. The experiment in a line: Post-emergence herbicidal activity against Brassica napus (oilseed rape) at 75 g/ha applied through spraying after first true leaf expanded. It is filed as functional. The gist of the method:
as §1

In data set [14] the test system is Amaranthus retroflexus. The experiment in a line: Post-emergence herbicidal activity against Amaranthus retroflexus at 1500 g/ha applied through spraying after first true leaf expanded. The class given is functional. The gist of the method:
as §1

Data set [15] has as its system Brassica napus. The experiment in a line: Post-emergence herbicidal activity against Brassica napus (oilseed rape) at 1500 g/ha applied through spraying after first true leaf expanded. The class given is functional. An outline of the steps: as §1
The test system of data set [16] is Medicago sativa. The experiment in a line: Post-emergence herbicidal activity against Medicago sativa (alfalfa) at 300 g/ha applied through spraying after first true leaf expanded. The class given is functional. The gist of the method:
as §1

Experimental findings from ChEMBL document CHEMBL3046628, “Synthesis and herbicidal activity of 2-cyano-3-substituted-pyridinemethylaminoacrylates” (J Agric Food Chem, 2003) are described below.

The structures appear in SMILES notation.

Turning to `CCOCCOC(=O)/C(C#N)=C(/C)NCc1ccc(OC)nc1`, the Activity result in data set [1] is “Non-toxic”; in data set [2] it was 100%; in data set [3] it was 100%; in data set [4] it was 64%; in [5], 92.5%; in data set [6], 57.1%. The molecule also had an Activity in data set [7] of 69%.

On to `CCOCCOC(=O)/C(C#N)=C(/CC)NCc1ccc(Cl)nc1`, for which the Activity entry in data set [1] is “Non-toxic”; in data set [8], 83.7%; in data set [9], 45.3%; in [2] it was 71.4%; in [10], 98.4%; in [11], 100%. In addition, the Activity turned out to be 88.4% in [12]; 100% in [3]; 83.7% in [4]; 94.1% in [13]; 100% in data set [14]; 100% in data set [15]. Moreover, the Activity in data set [5] is on record as 75%; in [16], 62.8%; in [6], 71.4%; in data set [7], 100%.

For the molecule `CCOc1ccc(CN/C(SC)=C(\C#N)C(=O)OCCOC)cn1`, the Activity result in [1] is “Non-toxic”; in data set [2], 31.3%; in data set [3], 70%; in data set [4], 55.3%; in data set [5] it was 5.1%; in [6], 0%. Moreover, the Activity in data set [7] turned out to be 84.5%.

As for `CCOCCOC(=O)/C(C#N)=C(/NCc1ccc(Cl)cc1)C(C)C`, the Activity stood at 52.2% in data set [2]; 93.9% in [3]; 28.1% in data set [4]; 0% in [5]; 0% in data set [6]; 96.5% in data set [7].

Regarding `CS/C(NCc1ccc(Cl)nc1)=C(/C#N)C(=O)OCC1CCCO1` (configuration not stated), the Activity result in [1] is “Non-toxic”; in data set [8], 64%; in data set [9], 41.9%; in data set [2] it was 14.3%; in data set [10], 97.3%; in data set [11], 88.4%. Further, the Activity is given as 79.1% in data set [12]; 98.8% in [3]; 64% in [4]; 94.7% in [13]; 98.8% in [14]; 100% in [15]. The Activity in [5] stood at 54.2%; in data set [16], 52.3%; in data set [6], 16.7%; in data set [7], 100%.

With `COC(=O)COC(=O)/C(C#N)=C(/NCc1ccc(Cl)nc1)SC`, the Activity result in [1] is on record as “Non-toxic”; in data set [2], 0%; in [3], 0%; in [4], 4.8%; in [5], 0%; in [6], 0%. The same molecule showed an Activity in data set [7] of 0%.

Regarding `CS/C(NCc1ccc(Cl)nc1)=C(/C#N)C(=O)N1CCOCC1`, the Activity entry in data set [1] is on record as “Non-toxic”; in data set [8], 75%; in data set [9], 0%; in [2], 0%; in data set [10] it was 0%; in data set [11], 25%. In addition, the Activity is listed as 0% in data set [12]; 100% in [3]; 75% in data set [4]; 0% in data set [13]; 100% in data set [14]; 99.4% in [15]. The Activity was determined as 0% in data set [5], 9.7% in [16], 0% in data set [6] and 99.4% in data set [7].

On to `CCCOc1ccc(CN/C(C)=C(/C#N)C(=O)OCCOCC)cn1`, for which the Activity entry in data set [1] is listed as “Non-toxic”; in [2], 23.4%; in data set [3], 31%; in data set [4], 34.2%; in data set [5] it was 0%; in [6] it was 17.8%. For the same molecule, the Activity in [7] is 17%.

Regarding `C=CCOC(=O)/C(C#N)=C(/NCc1ccc(Cl)nc1)SCC`, the Activity entry is “Non-toxic” in [1]; 0% in data set [2]; 100% in data set [3]; 98.8% in data set [4]; 0% in data set [5]; 0% in data set [6]. Besides, in data set [7], the Activity came to 100%.

On to `CCOCCOC(=O)/C(C#N)=C(/C)NCc1ccc(Cl)nc1`, for which the Activity result in data set [1] is recorded as “Non-toxic”; in data set [8], 100%; in data set [9] it was 0%; in data set [2], 93%; in data set [12], 18.3%; in data set [3] it was 100%. In addition, the Activity in data set [4] came out at 100%; in data set [13] it was 14.6%; in data set [14] it was 100%; in data set [15] it was 100%; in data set [5] it was 100%; in data set [6], 66.4%. In addition, in data set [7], the Activity stood at 100%.

For `CCOCCOC(=O)/C(C#N)=C(/NCc1ccc(OC)nc1)SC`, the Activity entry in data set [1] was “Non-toxic”; in data set [2], 56.3%; in data set [3], 100%; in [4], 80.9%; in [5] it was 68.3%; in data set [6], 36.4%. In addition, the Activity in data set [7] was 100%.

As for `CCOCCOC(=O)/C(C#N)=C(\NCc1ccc(OCC)nc1)C(C)C`, the Activity result is given as “Non-toxic” in data set [1]; 50.7% in data set [2]; 100% in data set [3]; 45.8% in data set [4]; 54.8% in data set [5]; 10.1% in [6]. In [7], this molecule returned an Activity of 100%.

With `CCCCOc1ccc(CN/C(=C(/C#N)C(=O)OCCOCC)C(C)C)cn1`, the Activity entry is recorded as “Non-toxic” in data set [1]; 10.1% in [2]; 100% in data set [3]; 41% in [4]; 6.3% in data set [5]; 0% in data set [6]. In data set [7], the Activity is on record as 100%.

For the molecule `CCCOc1ccc(CN/C(=C(/C#N)C(=O)OCCOCC)C(C)C)cn1`, the Activity entry in [1] is “Non-toxic”; in data set [2], 30.4%; in [3] it was 100%; in [4], 75.9%; in data set [5], 30.7%; in data set [6], 14.8%. The Activity in data set [7] is reported as 100%.

As to `COCCOC(=O)/C(C#N)=C(/NCc1cccnc1)SC`, the Activity result is reported as “Non-toxic” in [1]; 0% in [2]; 0% in data set [3]; 15.9% in data set [4]; 9.1% in data set [5]; 0% in data set [6]. In data set [7], this molecule came in with an Activity of 6.4%.

For the molecule `CCOCCOC(=O)/C(C#N)=C(\NCc1ccc(OC)nc1)C(C)C`, the Activity entry is “Non-toxic” in data set [1]; 71% in data set [2]; 100% in [3]; 53% in data set [4]; 100% in data set [5]; 32.9% in data set [6]. Besides, in data set [7], the Activity is listed as 100%.

For `CCCOc1ccc(CN/C(SC)=C(\C#N)C(=O)OCCOCC)cn1`, the Activity entry was “Non-toxic” in data set [1]; 0% in data set [2]; 93.8% in [3]; 0% in data set [4]; 16.3% in [5]; 0% in data set [6]. The molecule also had an Activity in data set [7] of 96.8%.

Consider `COCCOC(=O)/C(C#N)=C(/NCc1ccc(OC)nc1)SC`, for which the Activity result in data set [1] is on record as “Non-toxic”; in data set [2] it was 50%; in data set [3] it was 90%; in data set [4], 72.3%; in [5], 48.8%; in [6], 10%. Moreover, the Activity in data set [7] is given as 90.1%.

Turning to `CCOCCOC(=O)/C(C#N)=C(/NCc1ccc(OCC)nc1)SC`, the Activity entry in data set [1] is “Non-toxic”; in data set [2] it was 37.5%; in [3], 100%; in [4], 91.5%; in data set [5], 22%; in data set [6], 0%. In addition, the Activity in [7] is reported as 100%.

`CCOCCOC(=O)/C(C#N)=C\NCc1ccc(Cl)nc1`: the Activity entry was “Non-toxic” in data set [1]; 12.2% in data set [2]; 18.3% in data set [3]; 15.8% in data set [4]; 21.8% in [5]; 14.8% in data set [6]. The molecule further displayed an Activity in data set [7] of 7.3%.
